pCIP destab: compounds decreasing mouse p/CIP protein stability | F442A p/CIP-EGFP cells, EGFP fluorescence, 16 h | decrease of EGFP signal, % at 10 µM | actives 0.01% (n = 290,000);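 active means EGFP signal decrease of at least 30% at 10 µM or well 3 SD below plate mean, unless failing retest; inactive means the rest, including hits failing retest or dose response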
Target sequence (Q05BA5 1-1403): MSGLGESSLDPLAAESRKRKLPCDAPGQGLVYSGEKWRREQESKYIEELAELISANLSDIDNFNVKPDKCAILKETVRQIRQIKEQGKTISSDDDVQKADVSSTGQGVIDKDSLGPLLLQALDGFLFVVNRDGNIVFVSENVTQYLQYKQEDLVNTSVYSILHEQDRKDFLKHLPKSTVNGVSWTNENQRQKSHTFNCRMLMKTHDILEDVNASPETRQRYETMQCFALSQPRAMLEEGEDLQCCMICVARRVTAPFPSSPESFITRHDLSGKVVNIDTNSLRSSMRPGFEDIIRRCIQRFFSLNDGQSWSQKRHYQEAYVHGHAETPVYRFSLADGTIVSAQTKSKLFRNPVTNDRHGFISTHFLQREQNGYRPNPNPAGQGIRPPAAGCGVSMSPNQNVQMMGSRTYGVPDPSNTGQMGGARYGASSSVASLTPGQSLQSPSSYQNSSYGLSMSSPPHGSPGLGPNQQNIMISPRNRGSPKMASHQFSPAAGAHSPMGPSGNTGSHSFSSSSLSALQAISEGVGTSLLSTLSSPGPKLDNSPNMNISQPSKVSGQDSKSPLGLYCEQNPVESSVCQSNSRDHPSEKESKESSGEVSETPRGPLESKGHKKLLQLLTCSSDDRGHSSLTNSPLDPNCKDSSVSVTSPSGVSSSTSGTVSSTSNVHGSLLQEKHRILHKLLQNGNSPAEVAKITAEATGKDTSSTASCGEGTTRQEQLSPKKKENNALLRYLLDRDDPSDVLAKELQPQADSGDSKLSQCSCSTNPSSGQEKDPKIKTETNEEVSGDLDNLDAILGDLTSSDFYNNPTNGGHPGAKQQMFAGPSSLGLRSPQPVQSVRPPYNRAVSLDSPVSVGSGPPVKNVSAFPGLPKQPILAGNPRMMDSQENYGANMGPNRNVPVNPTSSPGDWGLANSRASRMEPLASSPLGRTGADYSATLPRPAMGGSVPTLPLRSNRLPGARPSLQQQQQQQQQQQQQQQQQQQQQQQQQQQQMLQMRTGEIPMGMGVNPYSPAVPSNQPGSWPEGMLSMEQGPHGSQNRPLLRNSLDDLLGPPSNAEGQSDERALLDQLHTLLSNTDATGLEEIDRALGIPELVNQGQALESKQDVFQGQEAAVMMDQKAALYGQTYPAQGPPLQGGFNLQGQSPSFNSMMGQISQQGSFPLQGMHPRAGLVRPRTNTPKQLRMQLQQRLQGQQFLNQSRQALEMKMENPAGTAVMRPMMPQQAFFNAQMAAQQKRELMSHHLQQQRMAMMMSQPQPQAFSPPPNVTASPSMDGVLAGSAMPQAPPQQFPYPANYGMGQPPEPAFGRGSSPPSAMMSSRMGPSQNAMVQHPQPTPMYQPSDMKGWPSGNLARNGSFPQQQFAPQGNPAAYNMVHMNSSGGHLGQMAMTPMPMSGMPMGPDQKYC
AI-2 QS modul: modulators of Vibrio harveyi AI-2 quorum sensing system | Vibrio harveyi JMH597 AI-2 luminescence/OD600 ratio, 9 h; hits give low values; strain lacks LuxN and CqsS sensors; 0 = neutral-control median | activity change, % at 7.5 µM | actives 0.4% (n = 300,000) | AID 2094; in the data active means activity change below about -75%, passing the limit was not always enough;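 further: luminescence divided by OD600 gain over 9 h not by final OD600 alone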
UBC13 polyUb: inhibitors of human UBC13 polyubiquitin chain formation. P61088. TR-FRET. inhibition, % at 20 µM. actives 0.47% (n = 330,000); in the data active means inhibition above about 45%, passing the limit was not always enough
T cruzi repl: blocks replication of Trypanosoma cruzi | inhibition, % (no concentration beside the values) | AID 1885 | T. cruzi beta-gal in NIH3T3, luminescence, 90 h | actives 1.4% (n = 300,000);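 active means mean inhibition across valid replicates above about 55%, limit read from the data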;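 further: signal also drops with host cell toxicity which is not excluded here; 0% = plate median of DMSO wells and 100% = zero luminescence signal; higher percent means less beta-gal luminescence so fewer parasites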
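Read-out: Parasite load inhibition, % | Test system: Mouse NIH/3T3 fibroblasts infected with β-gal-expressing T. cruzi Tulahuen C4 | Amount: 5,000 cells/well | Medium: DMEM, 2% fetal bovine serum | Signal: GalScreen β-gal luminescence, detergent lysis, 60 min | Timing: 3 h attach, ≥90 h co-culture | Also added: Tulahuen C4 trypomastigotes, 5000/well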
PP1 inh: counter-screen for PP5 inhibitors: inhibitors of human PP1-alpha. P62136. purified PP1alpha, OMFP fluorescence. inhibition, % at 6.7 µM. actives 0.9% (n = 320,000);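 active means inhibition above the mean inhibition of all tested compounds plus 3 SD, computed separately for each screening campaign, cut at about 15% in these data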
* marks the source's active call; other numbers are inactive results; · = no result shown. A selection: hits, their analogues and other compounds. The true share with any hit is near 2.8%.

SMILES	pCIP destab	AI-2 QS modul	UBC13 polyUb	T cruzi repl	PP1 inh
CCN(CC)CCC(=O)Nc1cccc2c1C(=O)c1ccccc1C2=O	-5.7	7.9	-66.8	55.8*	-0.9
COC(=O)c1cc(C)nc2c1C(=O)C(=O)C=C2N1CCOCC1	4.2	17.1	-202.4	67.4*	15.7*
CCOC(=O)C1CCN(C(=O)CCC(=O)NNc2nc3ccccc3c3nc(C)nn23)CC1	-1.0	3.7	4.0	-6.2	-2.4
Fc1ccc(C2c3[nH]c4ccccc4c3CCN2Cc2cccn2-c2ncccn2)cc1 (stereo unspecified)	-11.3	29.8	5.2	69.7*	-1.3
O=C1NN(c2ccc(F)c(Cl)c2)C(=O)/C1=C\c1cccc(OC(=O)c2cccs2)c1	0.7	9.5	10.2	6.1	15.3*
C#CCOCCOCCOCCNc1nc(N2CCN(C(=O)C([C@@H](C)O)n3cc([C@@H](N)CCCCN)nn3)CC2)nc(N2CCN(C(=O)[C@H](CCCCN)n3cc([C@@H](N)[C@H](C)CC)nn3)CC2)n1 (stereo partly specified)	·	·	104.3*	·	·
CC(=O)C1=NN(c2ccccc2)C(c2ccc3c(c2)OCO3)N1c1ccccc1 (stereo unspecified)	-3.1	7.6	-22.6	20.0	-2.1
CCN(c1ccccc1)S(=O)(=O)c1ccc(Cl)c(NC(=O)CN2CCCCCC2)c1	-8.2	17.9	-6.3	60.0*	4.7
COC(=O)c1cc(-c2ccc(NC(C)=O)cc2)nc2ccccc12	-5.1	18.9	10.9	-19.2	-1.6
C=CCn1c(SCc2ccc(F)cc2)nnc1-c1sc2nc(C)cc(C)c2c1N	-0.3	23.8	9.9	63.1*	-0.1
O=C1C=CC(=O)N1CCNc1ncc(C(F)(F)F)cc1Cl	-12.7	3.9	-0.4	56.6*	·
CC1CCC(NC(=O)C2CC(=O)N(c3ccc(Cl)cc3)C2)CC1 (stereo unspecified)	-18.8	19.4	0.9	-41.6	-0.2
O=C(COC(=O)c1ccccc1C(=O)c1ccc(Cl)c([N+](=O)[O-])c1)NC1CC1	6.9	10.2	18.5	62.7*	-4.3
COc1ccc(C2CC(c3ccc4ccccc4c3)=NN2C(=O)CNC2CCCCC2)cc1 (stereo unspecified)	-5.9	14.6	3.9	79.9*	10.5
CC(C)CN(C(=O)CCC(=O)OCC(=O)N(C)c1ccccc1)c1c(N)n(CC(C)C)c(=O)[nH]c1=O	·	1.7	-5.2	-16.2	-4.7
C/C(Cn1cnc([N+](=O)[O-])n1)=N\NC(=O)c1cccc(F)c1	2.5	21.6	3.0	62.8*	-0.2
CCCn1nc([N+](=O)[O-])c(C(C#N)c2nc3ccccc3o2)c(Cl)c1=O (stereo unspecified)	5.7	0.3	-114.3	-15.5	9.2
O=C(Nc1ccccc1N1CCCCC1)c1ccc(-c2cc(Cl)ccc2Cl)o1	·	23.1	34.6	11.9	-1.5
COc1cccc(CNc2ccc3c(c2)CCC3)c1	-8.5	12.4	-0.6	60.2*	1.1
Cc1cc(C)c(S(=O)(=O)N2CCN(C(=O)c3cc4ccccc4oc3=O)CC2)c(C)c1	·	·	2.6	·	-1.4
CCc1ccccc1NC(=O)CSc1ccsc1[N+](=O)[O-]	-17.8	16.3	5.4	11.9	-1.9
CCCN=Cc1c(CCC)[nH]n(-c2nc3ccccc3s2)c1=O	-22.7	52.9	-5.8	14.8	-3.0
CCCSc1nsc(NC(=O)CCC)n1	2.5	30.7	6.5	56.4*	-3.6
Nc1c(N(CCO)C(=O)C2CCCC2)c(=O)[nH]c(=O)n1Cc1ccccc1	·	·	11.6	·	·
O=C1c2ccccc2C(=O)N1Cc1ccccc1F	-6.5	13.6	11.8	4.5	-0.3
SMILES	pCIP destab	AI-2 QS modul	UBC13 polyUb	T cruzi repl	PP1 inh
O=[N+]([O-])c1cc(-c2nnc(Nc3ccccc3)c3ccccc23)ccc1N1CCOCC1	-2.9	14.6	-30.1	57.2*	1.4
Cc1cc(C)c(S(=O)(=O)N2CCN(c3ccc([N+](=O)[O-])c(-n4nc(C)cc4C)c3)CC2)c(C)c1	-1.6	24.4	3.6	60.8*	8.1
CC1CCCC(C)N1CCCNC(=O)C(=O)Nc1ccc2nc3n(c(=O)c2c1)CCCCC3 (stereo unspecified)	6.3	11.6	-6.0	19.9	3.5
O=C(NCc1cn(-c2ccccc2)nc1-c1ccccc1)c1cc([N+](=O)[O-])cc([N+](=O)[O-])c1	-3.6	26.6	-12.3	61.5*	-2.0
COc1cc(CNC2CCCC2)cc(Cl)c1OCc1ccccc1Cl	-1.4	42.6	29.8	77.5*	8.2
CCN1CCN(c2ccc(S(=O)(=O)N3CCOCC3)cc2NC(=O)CCOc2ccccc2)CC1	-16.2	19.2	-8.9	55.8*	1.4
CCn1c(SCC(=O)Nc2nc3ccc(C)cc3s2)nc2c(c1=O)SC(C)C2 (stereo unspecified)	33.1	20.8	-5.1	18.1	16.4*
C/C(CC(=O)Nc1cccnc1)=N\NC(=O)C(C)Oc1ccc(Cl)cc1Cl (stereo unspecified)	0.6	8.7	-0.8	-24.1	-6.0
Cc1ccc(S(=O)(=O)N2CCN(C(=O)CCC(=O)Nc3ccc(F)cc3F)CC2)cc1	·	·	13.4	·	·
c1ccc(Nc2nc(-c3ccncc3)nc3ccccc23)cc1	-10.2	37.9	20.6	26.8	2.4
CCN(Cc1ccccc1)C(c1cccs1)c1nnnn1C1CCCCC1 (stereo unspecified)	-6.1	32.4	6.8	56.2*	1.1
Cc1cccc(NC(=O)CSc2nnc(-c3ccco3)n2CC2CCCO2)n1 (stereo unspecified)	-8.8	15.9	-1.3	-3.3	5.6
Nc1c(C(=O)Nc2ccc(F)cc2)sc2nc(-c3ccco3)ccc12	-12.6	8.6	5.6	-30.6	16.5*
O=C(Cc1ccc(NC2=NC3CS(=O)(=O)CC3S2)cc1)NCCc1ccccc1 (stereo unspecified)	-1.7	26.9	3.2	-2.9	-4.0
O=C(Nc1nc(-c2ccc(F)c(F)c2)cs1)c1cc([N+](=O)[O-])ccc1N1CCOCC1	0.8	-7.5	8.5	26.1	0.6
CCOc1ccc(CN2CCN(Cc3cnc(-c4ccccc4)s3)CC2CCO)cc1 (stereo unspecified)	-11.5	1.8	-4.5	56.1*	-2.2
CCOC(=O)c1cc2c(=O)n3ccccc3nc2n(C)c1=NC(=O)c1c(-c2c(F)cccc2Cl)noc1C	·	31.4	12.8	-2.0	1.8
Fc1ccc(COc2cccc(CNCc3ccncc3)c2)cc1	-12.9	12.6	-12.7	60.0*	-6.0
O=c1c2ccc([N+](=O)[O-])cc2ncn1CCOc1cccc(Br)c1	0.8	-0.6	-1.3	66.5*	2.0
COc1ccc(NC(=O)[C@H](Cc2c[nH]c3ccccc23)NC(=O)[C@@H]2Cc3ccccc3CN2)cc1	-0.6	46.1	0.1	4.6	6.6
COc1ccc2c(C=O)cn(C)c2c1	7.9	21.6	4.9	-16.1	0.9
CCCCc1ccc(NC(=O)Nc2cc(C)nn2C)cc1	3.8	18.6	7.1	-6.7	-1.4
CCN1C(=O)CS/C1=N\S(=O)(=O)c1ccc(Cl)cc1	-3.1	12.0	3.8	7.2	-1.7
C(#Cc1ccccc1)C[N+]1(CC#Cc2ccccc2)CCCCC1	-19.1	6.5	-1.5	65.8*	2.5
